Key:
Format in all cases: functional
Mus musculus [1] = assay: Effect on cholesterol from CF1 male mice after 16 days at a dose of 60 (mg/kg/day)
Method in brief: (§1)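 CF1 male mice dosed ip for 16 days at 10–60 (mg/kg)/day; liver taken and 10% homogenate made in 0.25 M sucrose + 0.001 M EDTA; aliquot extracted by Folch and Bligh–Dyer methods, mg lipid weighed, cholesterol measured by Liebermann–Burchard method; n = 6; % of 1% CMC control.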

Mus musculus [2] = assay: Effect on mg of lipid from CF1 male mice after 16 days at a dose of 10 (mg/kg/day); method in brief: as §1
Mus musculus [3] = assay: In vitro effect on CF1 male mouse on acyltransferase after 16 days at a dose of 10 (mg/kg)/day
Method in brief: (§2)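 In vivo enzyme study. CF₁ male mice were dosed ip for 16 days in 1% CMC, and liver was homogenised to 10% in 0.25 M sucrose with 0.001 M EDTA. Enzymes assayed: acetyl-CoA synthetase as hydroxamate at 540 nm after 30 min at 37 °C; HMG CoA reductase with [1-¹⁴C]acetate in 9000g supernatant for 60 min at 37 °C; fatty acid synthetase with [2-¹⁴C]malonyl-CoA; acyltransferase with [³H]glycerol 3-phosphate and microsomes for 10 min; phosphatidate phosphohydrolase as released phosphate at 820 nm after 30 min. N = 6; reported as % control.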

Mus musculus [4] = assay: In vitro effect on CF1 male mouse on acyltransferase after 16 days at a dose of 40 (mg/kg)/day; method in brief: as §2
Mus musculus [5] = assay: In vitro effect on CF1 male mouse on acyltransferase after 16 days at a dose of 60 (mg/kg)/day; method in brief: as §2
Mus musculus [6] = species on record: Mus musculus; assay: In vitro effect on CF1 male mouse on phosphatidate phosphohydrolase
Mus musculus [7] = assay: In vitro effect on CF1 male mouse on phosphatidate phosphohydrolase after 16 days at a dose of 20 (mg/kg)/day; method in brief: as §2
Mus musculus [8] = assay: In vitro effect on CF1 male mouse on phosphatidate phosphohydrolase after 16 days at a dose of 60 (mg/kg)/day
Method in brief: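 CF1 male mice dosed ip daily for 16 days, drug suspended in 1% carboxymethylcellulose; liver taken as 10% homogenate in 0.25 M sucrose + 0.001 M EDTA. Phosphatidate phosphohydrolase measured as inorganic phosphate released from phosphatidic acid after 30 min, developed with ascorbic acid/ammonium molybdate, read at 820 nm. Expressed as % of 1% CMC vehicle control; N = 6.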

Mus musculus [9] = assay: Effect on neutral lipids from CF1 male mice after 16 days at a dose of 60 (mg/kg/day)
Method in brief: (§3)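 Dosing was ip in CF₁ male mice (~25 g) for 16 days, with compound suspended in 1% carboxymethylcellulose. Liver was then taken and homogenised to 10% in 0.25 M sucrose with 0.001 M EDTA. Lipid was extracted from a 2 mL aliquot by the Folch and Bligh–Dyer methods and total mg of lipid was weighed. Cholesterol (Liebermann–Burchard), triglycerides (kit), neutral lipids and phospholipids were then measured; N = 6; reported as % of vehicle control.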

Mus musculus [10] = assay: Effect on phospholipids from CF1 male mice after 16 days at a dose of 40 (mg/kg/day); method in brief: as §3
Mus musculus [11] = assay: Effect on Serum cholesterol levels on CF1 male mice at a dose of 12.5 (mg/kg)/day after 9 days
Method in brief: (§4)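 CF1 male mice (~25 g), drug suspended in 1% carboxymethylcellulose in water, given ip daily for 16 days; n = 6; vehicle control. Tail-vein blood on days 9 and 16, serum cholesterol by modified Liebermann–Burchard reaction; day-14 serum triglyceride by commercial kit; expressed as % control.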

Mus musculus [12] = assay: Effect on Serum cholesterol levels on CF1 male mice at a dose of 50 (mg/kg)/day after 16 days; method in brief: as §4
Mus musculus [13] = assay: Effect on Serum cholesterol levels on CF1 male mice at a dose of 50 (mg/kg)/day after 9 days; method in brief: as §4
Mus musculus [14] = species on record: Mus musculus; assay: Effect on Serum cholesterol levels on Hyperlipidemic induced mice After 2-week diet
Method in brief: (§5)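 Mice fed atherogenic diet for 2 weeks to raise serum lipids, then given drug at 20 (mg/kg)/day ip for a further 2 weeks; serum cholesterol and triglyceride measured after the diet and after 14 days dosing; n = 6; compared with 1% CMC and diet-only controls; % control.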

Mus musculus [15] = species on record: Mus musculus; assay: Effect on Serum triglceride levels on Hyperlipidemic induced mice After 2-week diet; method in brief: as §5
Mus musculus [16] = assay: In vitro effect on CF1 male mouse onAc-CoA carboxylase after 16 days at a dose of 10 (mg/kg)/day; conditions: in the assay text read “In vivo” for “In vitro”
Method in brief: (§6)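 Mice (CF1 males) given agent ip daily for 16 days in 1% carboxymethylcellulose; liver 10% homogenate in 0.25 M sucrose + 0.001 M EDTA. Acetyl-CoA carboxylase first polymerized 30 min at 37 °C, then incubated 30 min at 37 °C with sodium [14C]bicarbonate (41.0 mCi/mmol); incorporated label counted. Activity as % of vehicle control; N = 6.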

Mus musculus [17] = assay: In vitro effect on CF1 male mouse onAc-CoA carboxylase after 16 days at a dose of 60 (mg/kg)/day; method in brief: as §6
Mus musculus [18] = assay: In vitro effect on CF1 male mouse on Ac-CoA synthetase after 16 days at a dose of 20 (mg/kg)/day; method in brief: as §2
Mus musculus [19] = assay: In vitro effect on CF1 male mouse on Ac-CoA synthetase after 16 days at a dose of 60 (mg/kg)/day; method in brief: as §2
Mus musculus [20] = assay: In vitro effect on CF1 male mouse on Fatty acid synthetase after 16 days at a dose of 20 (mg/kg)/day; method in brief: as §2
Mus musculus [21] = assay: In vitro effect on CF1 male mouse on Ac-CoA synthetase after 16 days at a dose of 10 (mg/kg)/day; conditions: in the assay text read “In vivo” for “In vitro”; method in brief: as §2
Rattus norvegicus [22] = assay: Effect on low density neutral lipids Holtzman rats after 14 days administration
Method in brief: (§7)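 Holtzman male rats (~400 g) given drug at 20 (mg/kg)/day for 14 days; on day 14 blood taken from the abdominal aorta and serum separated by centrifugation at 3500 rpm; lipid and protein content of the lipoprotein fractions measured.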

Rattus norvegicus [23] = assay: Effect on very low density Phospholipids Holtzman rats after 14 days administration
Method in brief: (§8)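 Holtzman male rats (~400 g) received drug at 20 (mg/kg)/day for 14 days. On day 14, blood was collected from the abdominal aorta and serum was separated by centrifugation at 3500 rpm. Lipid content of the lipoprotein fractions was then determined.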

Rattus norvegicus [24] = assay: Effect on very low density Triglycerides Holtzman rats after 14 days administration; method in brief: as §8
Rattus norvegicus [25] = assay: Effect on Serum cholesterol levels on Holtzman rats at a dose of 10 (mg/kg)/day after 16 days
Method in brief: (§9)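 Holtzman male rats (~200 g) dosed orally by intubation needle daily for 16 days, drug suspended in 1% carboxymethylcellulose; n = 6; vehicle control. Tail-vein serum cholesterol on days 9 and 16 by modified Liebermann–Burchard reaction; day-14 serum triglyceride by commercial kit; % control.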

Rattus norvegicus [26] = assay: Effect on Serum cholesterol levels on Holtzman rats at a dose of 20 (mg/kg)/day after 9 days; method in brief: as §9
Rattus norvegicus [27] = assay: Effect on Serum cholesterol levels on Holtzman rats at a dose of 30 (mg/kg)/day after 9 days; method in brief: as §9
Rattus norvegicus [28] = assay: Effect on Serum triglceride levels on Holtzman rats at a dose of 20 (mg/kg)/day after 14 days; method in brief: as §9
Rattus norvegicus [29] = assay: Effect on high density Protein Holtzman rats after 14 days administration; method in brief: as §7
Mus musculus [30] = assay: Effect on mg of lipid from CF1 male mice after 16 days at a dose of 60 (mg/kg/day); method in brief: as §3

`CC(=O)c1ccccc1N1C(=O)c2ccccc2C1=O` was tested, and the Control (Mus musculus [1]) was 82%, the Control (Mus musculus [2]) was 84% and the Control (Mus musculus [3]) was 35%. It also gave a Control (Mus musculus [4]) of 43%, a Control (Mus musculus [5]) of 45% and a Control (Mus musculus [6]) of 65%. The Control (Mus musculus [7]) was 68%, the Control (Mus musculus [8]) was 98% and the Control (Mus musculus [9]) was 62%. It also gave a Control (Mus musculus [10]) of 143%, a Control (Mus musculus [11]) of 83% and a Control (Mus musculus [12]) of 29%. The Control (Mus musculus [13]) was 68%, the Control (Mus musculus [14]) was 289% and the Control (Mus musculus [15]) was 131%. It also gave a Control (Mus musculus [16]) of 8%, a Control (Mus musculus [17]) of 57% and a Control (Mus musculus [18]) of 46%. The Control (Mus musculus [19]) was 86%, the Control (Mus musculus [20]) was 97% and the Control (Mus musculus [21]) was 53%. It also gave a Control (Rattus norvegicus [22]) of 49%, a Control (Rattus norvegicus [23]) of 359% and a Control (Rattus norvegicus [24]) of 46%. It also gave a Control (Rattus norvegicus [25]) of 54%, a Control (Rattus norvegicus [26]) of 76% and a Control (Rattus norvegicus [27]) of 76%. The Control (Rattus norvegicus [28]) was 61%, the Control (Rattus norvegicus [29]) was 80% and the Control (Mus musculus [30]) was 80%.

— ChEMBL document CHEMBL1122328, “Hypolipidemic activity of phthalimide derivatives. 2. N-phenylphthalimide and derivatives” (1983)
